High-throughput results from PubChem BioAssay.
The sample as a whole holds a higher share of hits than the screen did.
Fibroblast inh: blocks proliferation of human lung fibroblasts; hit rate 1.1% among 85,000; LL 47 human lung fibroblast viability, ATP luminescence; stronger effect = lower value; viability, % at 10 µM;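 active means viability at or below 50% in the single dose screen; inactive means viability above 50%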;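 further: compound exposure lasted 72 h before the ATP readout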
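test system = LL 47 human lung fibroblasts | amount = 1,150 fibroblasts seeded per well | medium = 15% FBS in IMEM | times = overnight cell rest, 72 h compound treatment at 37 °C | measured by = CellTiter-Glo luminescence measuring cellular ATP | read-out = viability percentage against median untreated-cell control | benchmarks = cell-only wells, no compound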
H69AR inhibit: growth inhibitors of human H69AR lung tumor cells | AID 598 | hit rate 6% among 85,000 | H69AR lung tumor viability, ATP luminescence, 72 h; stronger effect = lower value | viability, % at 10 µM;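 active means viability at or below 40%; inactive means viability above 40%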;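 further: multidrug resistant small cell line overexpressing MRP-1 efflux transporter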
HCT116 PTEN-null: PTEN-deleted cell growth suppression | HCT116 PTEN-null viability, CellTiter-Glo, 60 h; stronger effect = lower value | viability, % at 10 µM | hit rate 1.2% among 140,000;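 active means viability at or below a set limit, 4 SD under the median of all tested compounds, cut at about 3.7% in these data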;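 further: PTEN knockout HCT116 line with beta catenin targeted HCT116 as companion control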
Phagocytosis inh: inhibitors of macrophage phagocytosis; J774A.1 macrophage IgG-bead phagocytosis, imaging; inhibition, % at 5 µM; hit rate 0.07% among 110,000; AID 1029;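 active means inhibition above the mean of the plate negative controls plus 5 SD, cut at about 13% in these data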;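 further: phagocytic index as fraction of beads internalized from green versus red external bead signal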
HUVEC prolif 384: inhibitors of human endothelial cell proliferation. viability, % at 10 µM (by protocol). hit rate 1.1% among 86,000. HUVEC proliferation, CellTiter-Glo luminescence, 72 h; stronger effect = lower value. AID 648;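 active means viability at or below 30%; inactive means viability above 30%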
HCT116 bCat-KO: beta-catenin-lacking colon tumor cell growth suppression | HCT116 beta-catenin knockout viability, CellTiter-Glo, 60 h; stronger effect = lower value | viability, % at 10 µM | hit rate 1.5% among 140,000 | AID 818;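 active means viability at or under a set limit, the compound median less 4 SD, cut at about 6% in these data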
Hits are given with their value; n = inactive; x = no result given.

SMILES	Fibroblast inh	H69AR inhibit	HCT116 PTEN-null	Phagocytosis inh	HUVEC prolif 384	HCT116 bCat-KO
CCOC(=O)c1c2ccc(OCC(=O)N/N=C/c3ccc(Cl)cc3)cc2n2ccccc12	x	x	2.3	x	x	1.8
COc1ccc(C2c3c(ncn(Cc4ccco4)c3=N)Oc3ccc4ccccc4c32)cc1 (centres undefined)	x	x	1.6	n	x	2.2
Cc1ccc(O)c(/C=N/NC(=O)C2=NNC(c3ccccc3)(c3ccccc3)C2)c1	12	37	n	x	4.0	n
CCCc1cc(C(=O)Cc2ccc(F)cc2)c(O)cc1O	n	15	n	n	n	n
O=C(CSc1nncs1)Nc1ccc(Cl)cn1	x	x	n	n	x	n
CCC1CCCCN1c1nc(-c2ccncc2)nc2ccccc12 (centres undefined)	n	16.7	n	n	n	n
CC(=O)c1c(C)nc(-c2ccc(Cl)cc2Cl)n1O	n	n	1.2	x	n	n
Cc1ccc(C(C(=O)NC(C)(C)C)N(Cc2ccco2)C(=O)CCC(=O)Nc2nccs2)cc1 (centres undefined)	n	n	x	x	n	x
Cc1ccc(-n2nnnc2C(Cl)(Cl)c2nnnn2-c2ccc(C)cc2)cc1	x	x	1.3	n	x	1.8
COc1cc(/C=C/C(=O)NCCn2c(C)cc3ccccc32)cc(OC)c1OC	x	x	n	x	x	n
c1ccc2c(c1)OCCOCCOCCOCCOCCOc1ccccc1OCCOCCOCCO2	x	x	n	n	x	n
CCOC(=O)c1[nH]c(C)c(C(=O)OCCOc2cccc(C)c2)c1C	x	x	n	n	x	n
CCOc1ccc2cc(C#N)c(SCC(=O)N3CCC(C)CC3)nc2c1	n	23	n	n	n	n
COCCNc1nnc(SC(C)C(=O)Nc2ccc(-c3nc4ccc(C)cc4s3)cc2)s1 (centres undefined)	x	x	n	n	x	n
Nc1ccc(Nc2nc(-c3ccncc3)cs2)cc1	n	37	n	n	n	n
O=C(CSc1nnc(-c2ccccc2O)o1)Oc1ccc(OCc2ccccc2)cc1	n	27	n	n	n	n
COc1ccc(CN=C(C)c2c(C(F)(F)F)[nH]n(-c3nc4ccccc4s3)c2=O)cc1	n	13	n	x	22	n
COc1cccc(-n2c(=O)c3cc(OC)c(OC)cc3n(CC(=O)Nc3cc(C)[nH]n3)c2=O)c1	x	x	n	n	x	n
COc1ccc(-c2cc(C(F)(F)F)c(C#N)c(SCC(=O)Nc3ccccc3C#N)n2)cc1	x	x	n	n	x	3.2
CCN(CC)c1ccc2c(C)c(-c3ccc(N)cc3)c(=O)oc2c1	n	n	n	n	n	n
COc1ccc(NC(=O)N2CCCC(c3nc(-c4ccc(C(C)C)cc4)no3)C2)cc1 (centres undefined)	n	n	n	n	n	n
CCOC(=O)C1C(=O)C(C(C)=O)C(=O)CC1CC(C)SCC (centres undefined)	n	n	n	x	n	n
O=C(Nc1ccc(S(=O)(=O)NCCc2ccccc2)cc1)c1ccco1	n	n	n	n	n	n
COc1ccc2cc(C(N)=O)/c(=N/NC(=O)c3ccco3)oc2c1	x	x	n	n	x	n
Cc1ccc(C(=O)Nc2cc3c(oc2=O)CCCC3=O)cc1	x	x	n	x	x	n
SMILES	Fibroblast inh	H69AR inhibit	HCT116 PTEN-null	Phagocytosis inh	HUVEC prolif 384	HCT116 bCat-KO
Cc1cccc(C(=O)Nc2ccc(C(=O)/C=C/c3cccnc3)cc2)c1	x	x	1.6	n	x	1.4
CCc1ccc(C(=O)Cn2ncc(Cl)c(Cl)c2=O)cc1	29	6.1	3.0	n	6.8	4.8
CCOc1cc2[nH]c(=O)n(Cc3ccc(C(=O)NCCOC)cc3)c(=O)c2cc1OCC	n	n	n	x	n	n
O=C(NCCc1cccs1)C1CC(c2c(Cl)cccc2Cl)=NO1 (centres undefined)	x	x	n	x	x	n
COc1ccc(-c2c(C)nn(-c3ccccc3)c2N)cc1OC	n	n	n	x	n	n
O=C(CNC(=O)c1ccccc1Cl)N/N=C/c1ccc([N+](=O)[O-])s1	x	x	n	n	x	n
COC(=O)c1ccccc1NC(=O)Nc1ccc2c(c1)OCO2	n	n	n	n	n	n
COC1(OC)N=C(N)C2(C#N)C(c3ccc(C)cc3)C12C#N (centres undefined)	n	n	n	n	n	n
O=C(c1ccc2snnc2c1)N1CCSCC1	x	35.3	n	n	n	n
COC(=O)c1ccc(C(=O)OC)c(NS(C)(=O)=O)c1	n	1.4	n	n	n	n
COc1ccccc1C(=O)Nc1cc2ccccc2oc1=O	n	31.9	n	n	n	n
CCOC(=O)N1CCc2c(sc(NC(=O)c3ccc(S(=O)(=O)N4CCCC4)cc3)c2C#N)C1	38.2	13.3	n	x	n	n
COc1ccc(-c2nc(C#N)c(N3CCC(C(N)=O)CC3)o2)cc1	n	n	n	n	n	n
O=C(Cn1cnc2c(nnn2-c2ccc(F)cc2)c1=O)N1CCCC1	n	n	n	n	n	n
